Source: ChEMBL document CHEMBL3351625, “Ethyl 2-(benzylidene)-7-methyl-3-oxo-2,3-dihydro-5H-thiazolo[3,2-a]pyrimidine-6-carboxylate analogues as a new scaffold for protein kinase casein kinase 2 inhibitor” (Bioorg Med Chem, 2014)

How the values were obtained:
[1] = molecular target: MAP kinase-activated protein kinase 2 (Homo sapiens) (UniProt P49137); assay: Inhibition of human MAPKAP-K2 assessed as residual activity at 10 uM by KinaseProfiler assay
In short: (§1)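 Radioactive phosphorylation assays were run by an outsourced profiling service. Each of 31 human kinases was tested with inhibitor at 10 µM. Residual activity is expressed as a percentage of the mean activity in positive-control wells, which contained all reaction components except inhibitor plus DMSO as solvent control.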

[2] = molecular target: Tyrosine-protein kinase Lyn (Homo sapiens) (UniProt P07948); assay: Inhibition of human Lyn assessed as residual activity at 10 uM by KinaseProfiler assay; in short: as §1
[3] = molecular target: T1, Serine/threonine-protein kinase Chk1 (Homo sapiens) (UniProt O14757); assay: Inhibition of human CHK1 assessed as residual activity at 10 uM by KinaseProfiler assay; in short: as §1
T1 sequence (whole entry): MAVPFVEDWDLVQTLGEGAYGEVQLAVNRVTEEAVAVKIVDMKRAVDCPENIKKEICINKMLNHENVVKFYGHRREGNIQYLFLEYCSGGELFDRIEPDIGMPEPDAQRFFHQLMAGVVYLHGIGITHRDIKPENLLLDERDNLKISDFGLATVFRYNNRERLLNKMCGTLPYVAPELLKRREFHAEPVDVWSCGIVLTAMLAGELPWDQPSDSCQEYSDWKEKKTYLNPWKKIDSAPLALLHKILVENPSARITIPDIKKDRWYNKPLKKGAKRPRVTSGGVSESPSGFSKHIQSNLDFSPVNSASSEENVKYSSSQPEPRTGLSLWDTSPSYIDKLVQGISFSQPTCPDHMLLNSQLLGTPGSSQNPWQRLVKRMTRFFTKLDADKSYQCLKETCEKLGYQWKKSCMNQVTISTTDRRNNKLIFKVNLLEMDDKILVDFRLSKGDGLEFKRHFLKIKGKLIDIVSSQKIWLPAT

[4] = molecular target: Mitogen-activated protein kinase 9 (Homo sapiens) (UniProt P45984); assay: Inhibition of human JNK2alpha2 assessed as residual activity at 10 uM by KinaseProfiler assay; in short: as §1
[5] = molecular target: T2, MAP kinase-activated protein kinase 5 (Homo sapiens) (UniProt Q8IW41); assay: Inhibition of human PRAK assessed as residual activity at 10 uM by KinaseProfiler assay; in short: as §1
T2 sequence (whole entry): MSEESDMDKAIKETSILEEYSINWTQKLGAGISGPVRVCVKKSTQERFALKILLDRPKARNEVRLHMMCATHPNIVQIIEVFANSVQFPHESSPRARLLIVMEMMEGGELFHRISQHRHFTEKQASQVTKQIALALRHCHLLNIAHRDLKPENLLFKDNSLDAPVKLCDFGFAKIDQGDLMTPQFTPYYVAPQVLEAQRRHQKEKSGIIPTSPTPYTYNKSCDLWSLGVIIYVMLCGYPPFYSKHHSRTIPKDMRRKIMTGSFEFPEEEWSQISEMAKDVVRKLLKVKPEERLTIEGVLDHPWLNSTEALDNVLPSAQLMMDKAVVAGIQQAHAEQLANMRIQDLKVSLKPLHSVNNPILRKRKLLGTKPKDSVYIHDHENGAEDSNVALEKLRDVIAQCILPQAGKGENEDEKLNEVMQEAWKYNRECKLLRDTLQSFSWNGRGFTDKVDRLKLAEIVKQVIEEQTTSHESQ

[6] = molecular target: Mitogen-activated protein kinase 1 (Homo sapiens) (UniProt P28482); assay: Inhibition of human MAPK2 assessed as residual activity at 10 uM by KinaseProfiler assay; in short: as §1
[7] = molecular target: Ribosomal protein S6 kinase alpha-5 (Homo sapiens) (UniProt O75582); assay: Inhibition of human MSK1 assessed as residual activity at 10 uM by KinaseProfiler assay; in short: as §1
[8] = molecular target: Dual specificity tyrosine-phosphorylation-regulated kinase 2 (Homo sapiens) (UniProt Q92630); assay: Inhibition of human DYRK2 assessed as residual activity at 10 uM by KinaseProfiler assay
[9] = molecular target: Tyrosine-protein kinase Lck (Homo sapiens) (UniProt P06239); assay: Inhibition of human Lck assessed as residual activity at 10 uM by KinaseProfiler assay; in short: as §1
[10] = molecular target: T3, Serine/threonine-protein kinase Sgk1 (Homo sapiens) (UniProt O00141); assay: Inhibition of human SGK assessed as residual activity at 10 uM by KinaseProfiler assay; in short: as §1
T3 sequence (whole entry): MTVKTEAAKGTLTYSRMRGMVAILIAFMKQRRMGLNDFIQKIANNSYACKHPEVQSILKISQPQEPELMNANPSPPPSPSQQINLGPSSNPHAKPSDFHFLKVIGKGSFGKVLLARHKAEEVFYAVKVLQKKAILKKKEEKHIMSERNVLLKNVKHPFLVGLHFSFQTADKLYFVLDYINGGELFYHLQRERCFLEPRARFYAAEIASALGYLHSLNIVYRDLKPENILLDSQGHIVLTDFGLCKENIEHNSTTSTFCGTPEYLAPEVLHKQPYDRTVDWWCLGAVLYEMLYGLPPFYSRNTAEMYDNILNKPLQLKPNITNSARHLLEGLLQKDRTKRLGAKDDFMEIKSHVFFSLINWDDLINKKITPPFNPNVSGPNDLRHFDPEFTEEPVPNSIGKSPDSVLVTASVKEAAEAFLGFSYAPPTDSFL

[11] = molecular target: T4, Mitogen-activated protein kinase 12 (Homo sapiens) (UniProt P53778); assay: Inhibition of human SAPK3 assessed as residual activity at 10 uM by KinaseProfiler assay; in short: as §1
T4 sequence (whole entry): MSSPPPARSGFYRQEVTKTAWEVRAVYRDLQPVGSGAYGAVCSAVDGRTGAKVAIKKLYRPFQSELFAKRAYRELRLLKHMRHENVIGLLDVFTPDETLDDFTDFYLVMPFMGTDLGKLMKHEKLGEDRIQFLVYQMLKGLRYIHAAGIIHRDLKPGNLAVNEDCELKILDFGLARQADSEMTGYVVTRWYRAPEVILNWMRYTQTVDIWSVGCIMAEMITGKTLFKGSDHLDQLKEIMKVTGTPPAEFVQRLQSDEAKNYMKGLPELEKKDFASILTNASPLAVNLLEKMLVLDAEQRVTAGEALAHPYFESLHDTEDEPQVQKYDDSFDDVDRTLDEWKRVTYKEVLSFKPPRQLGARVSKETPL

[12] = species: Homo sapiens; assay: Inhibition of human CK1 assessed as residual activity at 10 uM by KinaseProfiler assay; in short: as §1

Sequence of Tyrosine-protein kinase Lck (Homo sapiens) (P06239 2-509 limits assumed): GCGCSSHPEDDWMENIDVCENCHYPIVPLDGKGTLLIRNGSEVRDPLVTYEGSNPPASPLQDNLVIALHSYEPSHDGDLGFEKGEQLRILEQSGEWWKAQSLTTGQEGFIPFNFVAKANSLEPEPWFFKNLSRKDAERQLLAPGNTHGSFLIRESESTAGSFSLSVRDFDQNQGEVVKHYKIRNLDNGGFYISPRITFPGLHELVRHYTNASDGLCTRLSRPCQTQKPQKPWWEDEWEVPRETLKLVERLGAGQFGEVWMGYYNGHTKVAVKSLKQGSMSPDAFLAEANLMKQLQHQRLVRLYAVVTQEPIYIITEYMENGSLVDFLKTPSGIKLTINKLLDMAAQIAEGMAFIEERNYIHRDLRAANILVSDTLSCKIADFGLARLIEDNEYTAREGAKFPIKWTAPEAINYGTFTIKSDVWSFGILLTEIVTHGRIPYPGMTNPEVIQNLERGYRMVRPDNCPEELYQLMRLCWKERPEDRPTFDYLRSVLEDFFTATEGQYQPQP
Sequence of Ribosomal protein S6 kinase alpha-5 (Homo sapiens) (O75582 whole entry, looked up): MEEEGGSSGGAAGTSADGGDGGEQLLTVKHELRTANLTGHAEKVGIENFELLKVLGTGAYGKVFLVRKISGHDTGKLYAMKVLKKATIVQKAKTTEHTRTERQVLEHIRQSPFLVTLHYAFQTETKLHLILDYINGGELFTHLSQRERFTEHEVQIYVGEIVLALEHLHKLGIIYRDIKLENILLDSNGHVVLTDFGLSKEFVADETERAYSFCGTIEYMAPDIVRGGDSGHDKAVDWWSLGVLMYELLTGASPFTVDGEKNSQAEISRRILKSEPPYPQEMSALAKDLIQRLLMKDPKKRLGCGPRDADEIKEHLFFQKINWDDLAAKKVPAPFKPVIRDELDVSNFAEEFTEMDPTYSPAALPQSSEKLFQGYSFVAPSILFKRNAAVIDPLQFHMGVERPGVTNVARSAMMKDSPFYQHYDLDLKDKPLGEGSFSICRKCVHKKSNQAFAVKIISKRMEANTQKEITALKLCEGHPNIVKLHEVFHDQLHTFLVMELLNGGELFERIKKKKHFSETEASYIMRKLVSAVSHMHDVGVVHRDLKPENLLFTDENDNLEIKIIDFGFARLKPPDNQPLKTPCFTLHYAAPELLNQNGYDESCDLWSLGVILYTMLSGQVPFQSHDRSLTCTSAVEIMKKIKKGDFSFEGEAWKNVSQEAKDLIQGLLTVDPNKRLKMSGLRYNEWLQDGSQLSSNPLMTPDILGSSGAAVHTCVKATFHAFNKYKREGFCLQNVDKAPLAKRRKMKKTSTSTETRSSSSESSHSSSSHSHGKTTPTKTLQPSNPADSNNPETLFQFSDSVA
Sequence of Mitogen-activated protein kinase 9 (Homo sapiens) (P45984 whole entry, looked up): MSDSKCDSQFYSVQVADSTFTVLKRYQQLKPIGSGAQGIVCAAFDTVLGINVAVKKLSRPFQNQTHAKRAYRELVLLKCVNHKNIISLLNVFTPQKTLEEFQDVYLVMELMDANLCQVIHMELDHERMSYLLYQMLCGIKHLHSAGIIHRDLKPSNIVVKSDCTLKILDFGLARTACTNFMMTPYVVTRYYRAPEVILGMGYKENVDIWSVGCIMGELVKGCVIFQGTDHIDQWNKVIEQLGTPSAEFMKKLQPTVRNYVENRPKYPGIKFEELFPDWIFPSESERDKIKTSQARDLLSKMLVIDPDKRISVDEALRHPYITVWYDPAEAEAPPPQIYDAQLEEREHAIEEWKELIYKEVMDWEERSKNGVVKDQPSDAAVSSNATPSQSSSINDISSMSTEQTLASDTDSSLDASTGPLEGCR
Sequence of Tyrosine-protein kinase Lyn (Homo sapiens) (P07948 2-512 limits assumed): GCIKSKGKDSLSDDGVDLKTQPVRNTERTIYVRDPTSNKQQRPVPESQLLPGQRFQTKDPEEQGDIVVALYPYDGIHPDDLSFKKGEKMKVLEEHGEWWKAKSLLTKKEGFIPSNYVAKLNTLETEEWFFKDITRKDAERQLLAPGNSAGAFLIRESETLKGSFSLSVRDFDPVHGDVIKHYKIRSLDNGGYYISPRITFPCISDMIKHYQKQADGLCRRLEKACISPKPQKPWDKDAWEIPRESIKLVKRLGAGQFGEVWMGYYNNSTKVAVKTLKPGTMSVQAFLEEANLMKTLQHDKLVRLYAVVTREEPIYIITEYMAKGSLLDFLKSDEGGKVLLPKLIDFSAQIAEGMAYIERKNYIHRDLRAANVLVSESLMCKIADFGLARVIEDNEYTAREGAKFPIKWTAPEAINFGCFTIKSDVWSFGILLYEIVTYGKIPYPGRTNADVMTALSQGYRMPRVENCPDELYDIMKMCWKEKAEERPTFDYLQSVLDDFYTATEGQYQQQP
Sequence of Mitogen-activated protein kinase 1 (Homo sapiens) (P28482 whole entry): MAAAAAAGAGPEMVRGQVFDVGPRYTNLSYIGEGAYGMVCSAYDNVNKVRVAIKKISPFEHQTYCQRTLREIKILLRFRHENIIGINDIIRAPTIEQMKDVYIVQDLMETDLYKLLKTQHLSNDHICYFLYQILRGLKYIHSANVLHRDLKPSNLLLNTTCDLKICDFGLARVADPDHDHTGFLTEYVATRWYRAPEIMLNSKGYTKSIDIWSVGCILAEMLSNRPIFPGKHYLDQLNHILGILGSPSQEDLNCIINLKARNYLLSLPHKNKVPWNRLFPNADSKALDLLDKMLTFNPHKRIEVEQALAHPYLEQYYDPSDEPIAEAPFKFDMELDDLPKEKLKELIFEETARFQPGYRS
Sequence of Dual specificity tyrosine-phosphorylation-regulated kinase 2 (Homo sapiens) (Q92630 whole entry, looked up): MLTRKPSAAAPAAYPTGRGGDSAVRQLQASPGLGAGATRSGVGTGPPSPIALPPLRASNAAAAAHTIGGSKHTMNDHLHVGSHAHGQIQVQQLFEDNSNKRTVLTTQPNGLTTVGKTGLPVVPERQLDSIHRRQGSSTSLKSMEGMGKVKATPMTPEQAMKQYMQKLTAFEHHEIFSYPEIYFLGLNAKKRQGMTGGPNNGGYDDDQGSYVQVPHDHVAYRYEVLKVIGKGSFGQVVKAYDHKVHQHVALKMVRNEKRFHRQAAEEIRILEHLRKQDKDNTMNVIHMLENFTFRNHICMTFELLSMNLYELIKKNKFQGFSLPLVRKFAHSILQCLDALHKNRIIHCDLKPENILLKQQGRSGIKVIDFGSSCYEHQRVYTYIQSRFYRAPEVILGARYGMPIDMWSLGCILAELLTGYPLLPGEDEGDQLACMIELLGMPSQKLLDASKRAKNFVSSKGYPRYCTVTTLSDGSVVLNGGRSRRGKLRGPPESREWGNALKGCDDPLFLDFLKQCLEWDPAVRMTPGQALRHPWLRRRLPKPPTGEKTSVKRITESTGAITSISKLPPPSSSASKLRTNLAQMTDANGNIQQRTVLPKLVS
Sequence of MAP kinase-activated protein kinase 2 (Homo sapiens) (P49137 whole entry, looked up): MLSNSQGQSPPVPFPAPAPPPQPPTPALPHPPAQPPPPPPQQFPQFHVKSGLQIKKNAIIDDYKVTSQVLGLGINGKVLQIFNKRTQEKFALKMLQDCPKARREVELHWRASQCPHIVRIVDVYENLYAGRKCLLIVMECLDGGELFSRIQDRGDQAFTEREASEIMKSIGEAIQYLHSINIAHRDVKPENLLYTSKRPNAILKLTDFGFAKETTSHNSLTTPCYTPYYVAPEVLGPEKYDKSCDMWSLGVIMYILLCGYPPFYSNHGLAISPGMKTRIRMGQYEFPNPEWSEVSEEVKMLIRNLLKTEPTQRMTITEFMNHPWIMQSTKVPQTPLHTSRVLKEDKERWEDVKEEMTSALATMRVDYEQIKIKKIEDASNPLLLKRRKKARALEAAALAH

SMILES: Brc1c(Br)c(Br)c2[nH]nnc2c1Br
- Activity [1]: 78%
- Activity [2]: 113%
- Activity [3]: 149%
- Activity [4]: 50%
- Activity [5]: 60%
- Activity [6]: 104%
- Activity [7]: 66%
- Activity [8]: 2%
- Activity [9]: 78%
- Activity [10]: 65%
- Activity [11]: 29%
- Activity [12]: 51%

SMILES: CCOC(=O)C1=C(C)N=c2s/c(=C\c3ccc(O)c(O)c3)c(=O)n2C1c1ccc(Cl)cc1 (stereo unspecified)
- Activity [1]: 98%
- Activity [2]: 20%
- Activity [3]: 117%
- Activity [4]: 91%
- Activity [5]: 36%
- Activity [6]: 85%
- Activity [7]: 127%
- Activity [8]: 14%
- Activity [9]: 57%
- Activity [10]: 85%
- Activity [11]: 69%
- Activity [12]: 50%

SMILES: CCOC(=O)C1=C(C)N=c2s/c(=C\c3cc(O)c(O)c(O)c3)c(=O)n2C1c1ccc(Cl)cc1 (stereo unspecified)
- Activity [1]: 86%
- Activity [2]: 5%
- Activity [3]: 127%
- Activity [4]: 92%
- Activity [5]: 28%
- Activity [6]: 87%
- Activity [7]: 124%
- Activity [8]: 118%
- Activity [9]: 61%
- Activity [10]: 61%
- Activity [11]: 63%
- Activity [12]: 77%
